Tests used:
Type in all cases: functional
[1] = test system: Mycobacterium tuberculosis; assay: Antimycobacterial activity against Mycobacterium tuberculosis H37Rv at 6.25 ug/ml by BACTEC 460; conditions: for inhibition at 6.25 µg/mL: Mycobacterium tuberculosis, H37Rv
U-937 [2] = assay: Cytotoxicity against human U937 cells assessed as cell viability at 10 ug/ml after 24 hrs by MTT assay; conditions: U-937, 24 h, read-out: Activity
In short: (§1)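 U937 human monocytic cells seeded at 1 × 10⁵ cells/mL and allowed to adhere for 1 h at 37 °C under 5% CO₂. Non-adherent cells were rinsed off with RPMI 1640. Adherent cells were exposed in triplicate to compound, medium alone (live control) or 3% Tween 20 (dead control). MTT (5 mg/mL stock in PBS) was added for 3 h at 37 °C. Formazan was dissolved in 0.4 M HCl/isopropanol and A600 read. Values given as percent viability.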

U-937 [3] = assay: Cytotoxicity against human U937 cells assessed as cell viability at 10 ug/ml after 72 hrs by MTT assay; conditions: U-937, 72 h, read-out: Activity; in short: as §1
U-937 [4] = assay: Cytotoxicity against human U937 cells assessed as cell viability at 1 ug/ml after 24 hrs by MTT assay; conditions: U-937, 24 h, read-out: Activity; in short: as §1
U-937 [5] = assay: Cytotoxicity against human U937 cells assessed as cell viability at 1 ug/ml after 72 hrs by MTT assay; conditions: U-937, 72 h, read-out: Activity; in short: as §1

Cc1cc(C(OCC(O)CNc2ncn[nH]2)c2ccncc2)c2cc(Br)ccc2n1 (stereo in doubt; 13) [1-(1H-1,2,4-TRIAZOL-5-YLAMINO)-3-((6-BROMO-2-METHYLQUINOLIN-4-YL)(PYRIDIN-4-YL)METHOXY)PROPAN-2-OL (STRUCTURAL MIX)]
inhibition (INH) [1]: 15%

COc1ccccc1N1CCN(CC(O)COC(c2ccccc2)c2cccc3ccccc23)CC1 (stereo unspecified)
viability at 10 µg/mL (U-937 [2]): 81% | viability at 10 µg/mL (U-937 [3]): 62% | viability at 1 µg/mL (U-937 [4]): 81% | viability at 1 µg/mL (U-937 [5]): 64% | inhibition at 6.25 µg/mL [1]: 90%

Cc1cc(C(OCC(O)CN(C)CCO)c2ccncc2)c2cc(Br)ccc2n1 (stereo unspecified)
inhibition at 6.25 µg/mL [1]: 13%

OC(COC(c1ccccc1)c1cccc2ccccc12)CN1CCN(c2ccc(Cl)c(Cl)c2)CC1 (stereo unspecified)
inhibition at 6.25 µg/mL [1]: 4%

OC(COC(c1ccccc1)c1cccc2ccccc12)CN1CCN(c2cccc(C(F)(F)F)c2)CC1 (stereo unspecified)
inhibition at 6.25 µg/mL [1]: 11%

COc1cccc(N2CCN(CC(O)COC(c3ccccc3)c3cccc4ccccc34)CC2)c1 (stereo unspecified)
viability at 10 µg/mL (U-937 [2]): 82% | viability at 10 µg/mL (U-937 [3]): 63% | viability at 1 µg/mL (U-937 [4]): 100% | viability at 1 µg/mL (U-937 [5]): 100% | inhibition at 6.25 µg/mL [1]: 99%

Cc1cc(C(OCC(O)Cn2cccn2)c2ccncc2)c2cc(Br)ccc2n1 (stereo unspecified)
inhibition at 6.25 µg/mL [1]: 9%

Cc1cc(C(OCC(O)Cn2ccc(C)n2)c2ccncc2)c2cc(Br)ccc2n1 (stereo unspecified)
inhibition at 6.25 µg/mL [1]: 8%

OC(COC(c1ccccc1)c1cccc2ccccc12)CN1CCN(C(c2ccccc2)c2ccccc2)CC1 (stereo unspecified)
viability at 10 µg/mL (U-937 [2]): 74% | viability at 10 µg/mL (U-937 [3]): 70% | viability at 1 µg/mL (U-937 [4]): 93% | viability at 1 µg/mL (U-937 [5]): 79% | inhibition at 6.25 µg/mL [1]: 98%

Cc1cc(C(OCC(O)CNCCN)c2ccncc2)c2cc(Br)ccc2n1 (stereo unspecified)
inhibition at 6.25 µg/mL [1]: 5%

Cc1cc(C(OCC(O)CNc2ncn[nH]2)c2ccncc2)c2cc(Br)ccc2n1 (stereo in doubt; 12) [1-(1H-1,2,4-TRIAZOL-5-YLAMINO)-3-((6-BROMO-2-METHYLQUINOLIN-4-YL)(PYRIDIN-4-YL)METHOXY)PROPAN-2-OL (STRUCTURAL MIX)]
inhibition at 6.25 µg/mL [1]: 22%

COCCNCC(O)COC(c1ccncc1)c1cc(C)nc2ccc(Br)cc12 (stereo unspecified)
inhibition at 6.25 µg/mL [1]: 19%

OC(COC(c1ccccc1)c1cccc2ccccc12)CN1CCN(c2ccccn2)CC1 (stereo unspecified)
inhibition at 6.25 µg/mL [1]: 23%

OC(COC(c1ccccc1)c1cccc2ccccc12)CN1CCN(Cc2ccccc2)CC1 (stereo unspecified)
viability at 10 µg/mL (U-937 [2]): 77% | viability at 10 µg/mL (U-937 [3]): 74% | viability at 1 µg/mL (U-937 [4]): 77% | viability at 1 µg/mL (U-937 [5]): 71% | inhibition at 6.25 µg/mL [1]: 91%

OC(COC(c1ccccc1)c1cccc2ccccc12)CN1CCN(c2ccc(F)cc2)CC1 (stereo unspecified)
inhibition at 6.25 µg/mL [1]: 14%

Cc1cc(C(OCC(O)CNc2nnn[nH]2)c2ccncc2)c2cc(Br)ccc2n1 (stereo unspecified)
inhibition at 6.25 µg/mL [1]: 20%

Cc1cc(C(OCC(O)Cn2cncn2)c2ccncc2)c2cc(Br)ccc2n1 (stereo unspecified)
inhibition at 6.25 µg/mL [1]: 10%

Cc1cc(C(OCC(O)CN2CCN(c3ccccn3)CC2)c2ccncc2)c2cc(Br)ccc2n1 (stereo unspecified)
inhibition at 6.25 µg/mL [1]: 4%

OC(COC(c1ccccc1)c1cccc2ccccc12)CN1CCN(c2ccc(Cl)cc2)CC1 (stereo unspecified)
inhibition at 6.25 µg/mL [1]: 5%

Cc1cc(C(OCC(O)Cn2ccnc2)c2ccncc2)c2cc(Br)ccc2n1 (stereo unspecified)
inhibition at 6.25 µg/mL [1]: 7%

— ChEMBL document CHEMBL1157856, “Novel quinoline and naphthalene derivatives as potent antimycobacterial agents” (2010)
